The results in this text go back to ChEMBL document CHEMBL3739274, “Highly functionalized tetrahydropyridines are cytotoxic and selective inhibitors of human puromycin sensitive aminopeptidase” (Eur J Med Chem, 2015).

Assay [1] in a line: Inhibition of Escherichia coli aminopeptidase-N using Leu-pNA as substrate after 30 mins. The method, boiled down:
(§1)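 Enzyme was preincubated with compound in triplicate for 30 min at 37 °C in 10 mM Tris pH 7.5, 100 mM NaCl. Leu-pNA was then added and the immediate absorbance rise followed at 405 nm. IC₅₀ was computed from the concentration series.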

For the next assay, the target named is T1, Aminopeptidase N (Sus scrofa, UniProt P15145).
T1 sequence (P15145 whole entry): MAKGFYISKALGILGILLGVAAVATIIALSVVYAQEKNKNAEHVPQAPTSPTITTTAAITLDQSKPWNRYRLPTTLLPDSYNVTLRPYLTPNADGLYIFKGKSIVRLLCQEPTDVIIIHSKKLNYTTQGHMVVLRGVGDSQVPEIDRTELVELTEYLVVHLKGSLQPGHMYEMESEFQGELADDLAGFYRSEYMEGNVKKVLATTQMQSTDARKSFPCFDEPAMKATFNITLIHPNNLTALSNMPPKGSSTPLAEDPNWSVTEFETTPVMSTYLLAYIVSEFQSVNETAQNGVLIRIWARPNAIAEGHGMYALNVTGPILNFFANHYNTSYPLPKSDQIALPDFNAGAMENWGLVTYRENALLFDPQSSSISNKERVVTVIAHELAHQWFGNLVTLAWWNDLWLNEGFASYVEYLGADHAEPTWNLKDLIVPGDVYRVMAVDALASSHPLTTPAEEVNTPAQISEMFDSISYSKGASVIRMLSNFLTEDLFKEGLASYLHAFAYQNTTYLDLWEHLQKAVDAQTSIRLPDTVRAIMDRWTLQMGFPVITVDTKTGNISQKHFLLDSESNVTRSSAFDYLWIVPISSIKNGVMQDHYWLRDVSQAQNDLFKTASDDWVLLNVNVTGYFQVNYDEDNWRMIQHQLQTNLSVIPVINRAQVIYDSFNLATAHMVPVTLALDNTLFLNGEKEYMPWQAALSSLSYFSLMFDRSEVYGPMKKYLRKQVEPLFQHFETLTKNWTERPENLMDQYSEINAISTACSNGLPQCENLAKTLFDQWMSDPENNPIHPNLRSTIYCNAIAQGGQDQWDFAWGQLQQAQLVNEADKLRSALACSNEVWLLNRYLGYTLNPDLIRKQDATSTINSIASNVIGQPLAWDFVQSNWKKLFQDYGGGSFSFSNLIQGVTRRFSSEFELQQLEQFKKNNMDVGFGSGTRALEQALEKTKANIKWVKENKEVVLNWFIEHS
Description: Inhibition of porcine aminopeptidase-N using Leu-pNA as substrate after 30 mins. The method, boiled down: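 Commercial porcine enzyme was preincubated with compound in triplicate for 30 min at 37 °C. Substrate was then added and the immediate absorbance rise at 405 nm recorded. IC₅₀ was computed from the concentration series.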

A short description of assay [2]: Inhibition of Plasmodium falciparum aminopeptidase-N using Leu-pNA as substrate after 30 mins. The essentials: as §1
A further assay concerns HeLa. Description: Cytotoxicity against human HeLa cells after 48 hrs by MTT assay. In kind it is functional. The essentials:
(§2)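 Cell lines were grown in modified Eagle's medium with 10% FBS. Cells were seeded at 10,000 per well and left 24 h to attach in humid 5% CO₂. Viability was measured by MTT, with formazan dissolved in DMSO and absorbance read at 562 nm. Results are % cytotoxicity/viability, triplicates.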
Background: Tetrazolium dyes change colour on reduction, which living cells bring about.

The test system of a further assay is HepG2. Nature of the assay: Cytotoxicity against human HepG2 cells after 48 hrs by MTT assay. In kind it is functional. The following applies: HepG2, 48 h. The essentials:
as §2

The subject of another assay is A549. Description: Cytotoxicity against human A549 cells after 48 hrs by MTT assay. In kind it is functional. The following applies: A549, 48 h. The essentials: as §2
In assay [3] the target is Puromycin-sensitive aminopeptidase (Homo sapiens, UniProt P55786). Description: Inhibition of recombinant human puromycin sensitive aminopeptidase using Leu-pNA as substrate after 30 mins.
Sequence of Puromycin-sensitive aminopeptidase (P55786 whole entry): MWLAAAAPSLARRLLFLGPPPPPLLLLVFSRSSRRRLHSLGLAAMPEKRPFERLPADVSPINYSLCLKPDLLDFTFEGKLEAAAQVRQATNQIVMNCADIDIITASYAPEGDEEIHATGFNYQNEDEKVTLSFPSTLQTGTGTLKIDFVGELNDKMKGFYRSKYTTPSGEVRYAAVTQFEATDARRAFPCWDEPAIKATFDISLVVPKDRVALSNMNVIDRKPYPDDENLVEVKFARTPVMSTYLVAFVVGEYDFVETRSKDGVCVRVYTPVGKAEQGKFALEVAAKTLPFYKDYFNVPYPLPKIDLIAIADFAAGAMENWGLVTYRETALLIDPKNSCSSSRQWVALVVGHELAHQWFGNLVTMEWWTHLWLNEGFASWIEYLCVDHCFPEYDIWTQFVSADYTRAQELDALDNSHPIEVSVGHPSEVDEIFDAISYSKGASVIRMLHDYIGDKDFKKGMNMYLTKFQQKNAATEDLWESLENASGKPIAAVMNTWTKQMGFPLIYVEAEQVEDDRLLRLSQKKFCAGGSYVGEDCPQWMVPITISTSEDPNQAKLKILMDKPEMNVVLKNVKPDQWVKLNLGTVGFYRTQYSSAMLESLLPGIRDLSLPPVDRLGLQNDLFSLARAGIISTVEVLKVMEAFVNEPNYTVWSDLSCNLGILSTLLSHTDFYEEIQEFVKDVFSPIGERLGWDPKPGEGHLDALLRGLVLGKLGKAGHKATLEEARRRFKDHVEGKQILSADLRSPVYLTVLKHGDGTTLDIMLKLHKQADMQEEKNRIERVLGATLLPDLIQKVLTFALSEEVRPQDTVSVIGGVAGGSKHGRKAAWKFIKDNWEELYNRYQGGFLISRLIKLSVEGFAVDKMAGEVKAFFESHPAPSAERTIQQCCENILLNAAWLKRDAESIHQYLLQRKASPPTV

A word on the IC50: it is the midpoint of a concentration-inhibition curve. In general, GI50 refers to the concentration giving 50% growth inhibition.

Take `CCOC(=O)C1=C(Nc2ccccc2)CC(c2ccc(Br)cc2)N(c2ccccc2)C1c1cccs1` (stereo not given): the IC50 (in assay [1]; against Aminopeptidase N; in assay [2]) was above 100 µM in each case.
For the compound `CCOC(=O)C1=C(Nc2ccccc2)CC(c2ccc(C#N)cc2)N(c2ccccc2)C1c1cccnc1` (stereo not given), the GI50 was above 100 µM in the assay with HeLa, 13.7 µM in the assay on HepG2 and above 100 µM with A549. The IC50 (in assay [1]; on Aminopeptidase N; in assay [2]) was above 100 µM in each case.
As for `CCOC(=O)C1=C(Nc2ccccc2)CC(c2ccc(F)cc2)N(c2ccccc2)C1c1ccc([N+](=O)[O-])cc1` (stereo not given), the GI50 with HeLa is 88.2 µM; with HepG2 it was above 100 µM; in the assay on A549 it was above 100 µM.
Turning to `CCOC(=O)C1=C(Nc2ccccc2)CC(c2cc(OC)c(OC)c(OC)c2)N(c2ccccc2)C1c1cccnc1` (stereo not given), the 50% inhibitory concentration (IC50) (in assay [1]; against Aminopeptidase N; in assay [2]) was above 100 µM throughout.
Take `CCOC(=O)C1=C(Nc2ccc(C)cc2)CC(c2ccc(F)cc2)N(c2ccc(C)cc2)C1c1ccc(F)cc1` (stereo not given): the GI50 in the assay with HeLa is above 100 µM; in the assay with HepG2, 14.9 µM; in the assay on A549, above 100 µM.
For `CCOC(=O)C1=C(Nc2ccccc2)CC(c2cccnc2)N(c2ccccc2)C1c1cccnc1` (stereo not given), the GI50 was 87.9 µM in the assay with HeLa, 81.5 µM with HepG2 and above 100 µM in the assay on A549. For the same compound, the IC50 (in assay [1]; against Aminopeptidase N; in assay [2]) was above 100 µM in each case.
Regarding `CCOC(=O)C1C(=O)CC(c2cccnc2)N(c2ccccc2)C1c1cccnc1` (stereo not given), the values for the GI50 in the assay with HeLa, with HepG2 and in the assay on A549 were 9.32 µM, 11.2 µM and above 100 µM, respectively. The 50% inhibitory concentration (IC50) (in assay [1]; against Aminopeptidase N; in assay [2]) was above 100 µM each time.
As to `CCOC(=O)C1=C(Nc2ccccc2)CC(c2ccc(Cl)cc2)N(c2ccccc2)C1c1cccnc1` (stereo not given), the GI50 is 9.95 µM in the assay on HeLa, 11.9 µM in the assay on HepG2 and above 100 µM with A549. In addition, the IC50 (in assay [1]; against Aminopeptidase N; in assay [2]) was above 100 µM in each case.
For `COc1ccc(C[C@H](N)C(=O)N[C@H]2[C@@H](O)[C@H](n3cnc4c(N(C)C)ncnc43)O[C@@H]2CO)cc1` [PUROMYCIN], the IC50 in assay [1] was above 100 µM; at Aminopeptidase N it was above 100 µM; in assay [3], 2.45 µM; in assay [2], above 100 µM.
Take `OC1=CC(c2cccnc2)N(c2ccccc2)C(c2cccnc2)C1` (stereo not given): the 50% inhibitory concentration (IC50) (in assay [1]; on Aminopeptidase N; in assay [2]) was above 100 µM throughout.
In the case of `CCOC(=O)C1=C(Nc2ccccc2)CC(c2ccc(Br)cc2)N(c2ccccc2)C1c1ccc([N+](=O)[O-])cc1` (stereo not given), the GI50 with HeLa is 10.6 µM; in the assay with HepG2, above 100 µM; in the assay on A549, above 100 µM.
As for `CCOC(=O)C1=C(Nc2ccc(C)cc2)CC(c2ccccc2)N(c2ccc(C)cc2)C1c1ccccn1` (stereo not given), the results for the concentration for 50% growth inhibition (GI50) with HeLa, with HepG2 and in the assay with A549 were 90.7 µM, above 100 µM and above 100 µM, respectively. In addition, the IC50 (in assay [1]; against Aminopeptidase N; in assay [2]) was above 100 µM each time.
Take `COC(=O)C1=C(Nc2ccccc2)CC(c2ccc([N+](=O)[O-])cc2)N(c2ccccc2)C1c1ccc([N+](=O)[O-])cc1` (stereo not given): the IC50 (in assay [1]; against Aminopeptidase N; in assay [2]) was above 100 µM each time.
As to `CCOC(=O)C1=C(Nc2ccccc2)CC(c2ccccn2)N(c2ccccc2)C1c1ccccn1` (stereo not given), the IC50 (in assay [1]; at Aminopeptidase N; in assay [2]) was above 100 µM throughout.
`OC1=CC(c2ccccn2)N(c2ccccc2)C(c2ccccn2)C1` (stereo not given): the IC50 (in assay [1]; against Aminopeptidase N; in assay [2]) was above 100 µM throughout.
Consider `CCOC(=O)C1C(=O)CC(c2ccccn2)N(c2ccccc2)C1c1ccccn1` (stereo not given), for which the IC50 (in assay [1]; on Aminopeptidase N; in assay [2]) was above 100 µM in each case.
For the compound `COc1cccc2c1C(=O)c1c(O)c3c(c(O)c1C2=O)C[C@@](O)(C(=O)CO)C[C@@H]3O[C@H]1C[C@H](N)[C@H](O)[C@H](C)O1` [DOXORUBICIN], the GI50 in the assay with HeLa stood at 7.51 µM; in the assay with HepG2, 4.45 µM; in the assay with A549 it was 8.14 µM.
With `CCOC(=O)C1=C(Nc2ccccc2)CC(c2ccc(C#N)cc2)N(c2ccccc2)C1c1ccccn1` (stereo not given), the IC50 (in assay [1]; at Aminopeptidase N; in assay [2]) was above 100 µM throughout.
